# Screening data as filed in PubChem BioAssay.
# In the library only some 3.9% were active in any assay of this set; here they are far more common.
# TIM10 inh: TIM10 yeast growth inhibition | S. cerevisiae TIM10 strain growth, BacTiter-Glo luminescence, 24 h | inhibition, % at 10 µM | 330,000 tested, 1.4% active | AID 463195;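 active means inhibition of 40% or more at the single tested concentration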;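 further: wild-type TIM10 isogenic control strain grown at permissive 25 °C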
# UPR CHOP act: activators of apoptotic arm of unfolded protein response (CHOP) | CHO-CHOP luciferase reporter, UPR activation, luminescence; percent of tunicamycin response over DMSO baseline | activation, % at 10 µM | 330,000 tested, 0.34% active;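 active means at 10 µM dose, activation of 40% or more, normalized to positive control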;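 further: 100% = tunicamycin at 10 µg/mL and 0% = DMSO alone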
#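 System: CHO-CHOP luciferase reporter cell line | Buffer or medium: F12 medium containing 10% fetal bovine serum | Doses: One dose, 10 µM in 0.5% DMSO | Times: 6 h compound exposure at 37 °C after overnight seeding | Signal: Luciferase luminescence | Read-out: % activation vs tunicamycin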
# UPR XBP1 act: adaptive UPR (XBP1) activation; 330,000 tested, 0.33% active; CHO-XBP1 luciferase reporter, IRE1-XBP1 UPR activation, luminescence; percent of tunicamycin response, DMSO as zero; activation, % at 20 µM; AID 463104;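 active means versus positive control, 20 µM dose yields 30% or more activation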;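 further: 100% = tunicamycin at 10 µg/mL and 0% = DMSO only wells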
#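 Material – CHO cell line with stable XBP1 luciferase reporter · Buffer or medium – F12 plus 10% FBS · Compound – single point, 20 µM final compound, 1% DMSO · Schedule – 16-18 h cell attachment at 37 °C, then 6 h compound exposure · Signal – Steady-Glo luminescence read · Benchmarks – high control tunicamycin 10 µg/mL final, low control DMSO vehicle only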
# tim10-1 inh: tim10-1 yeast growth inhibition; S. cerevisiae tim10-1 ts strain growth, BacTiter-Glo, 24 h; inhibition, % at 20 µM; 330,000 tested, 2.2% active; AID 463190;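 active means inhibition of at least 40%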;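 further: mutant grown at 25 °C; 0% = DMSO wells with yeast and 100% = wells holding no yeast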
# tim23-1 inh: tim23-1 yeast growth inhibition | inhibition, % at 20 µM | AID 463212 | 330,000 tested, 1.3% active | S. cerevisiae tim23-1 growth, BacTiter-Glo luminescence, 24 h;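 active means growth inhibition of the mutant yeast at or above 50%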;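 further: temperature-sensitive mutant grown at 25 °C; plate controls were DMSO-treated mutant yeast for no effect and medium wells lacking yeast for full effect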
# tim10-1 confirm: confirmation of tim10-1 mutant yeast growth inhibitors. inhibition, % at 20 µM. S. cerevisiae tim10-1 ts strain growth, BacTiter-Glo, 24 h. 7,400 tested, 56% active. shares compounds with tim10-1 inh;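 active means inhibition of yeast growth at or above a set limit in either of two repeat tests at 20 µM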;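 further: tim10-1 mutant grown at permissive 25 °C to find synthetic lethal compounds; 0% = DMSO yeast wells and 100% = medium wells without yeast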
# The depositor's hits bear a star; . = no result shown.
SMILES,TIM10 inh,UPR CHOP act,UPR XBP1 act,tim10-1 inh,tim23-1 inh,tim10-1 confirm
O=C1NC(=S)S/C1=C\c1coc2ccc(O)cc2c1=O,2,-1,0,-12,-18,.
CCn1c(-c2cc(-c3ccc(C)c(C)c3)nc3ccccc23)n[nH]c1=S,35,1,1,47*,41,34*
O=C(Nc1cccc(C(F)(F)F)c1)N(Cc1ccc(Cl)cc1)CC(O)C(F)(F)F (stereo not drawn),18,0,1,47*,44,26
S=c1[nH]c2cc(-c3ccccc3)ccc2o1,31,1,0,43*,48,28
COc1ccc(/C(N)=N/OC(=O)Cc2ccccc2OC)cc1,23,2,1,49*,20,32*
CCOC(=O)C1CCN(C(=O)c2oc3ccc4c(c3c2C)C(O)CC2(CCCCC2)O4)CC1 (stereo not drawn),28,1,-1,54*,46,33*
N/C(=N\OC(=O)COc1ccc(Cl)cc1Cl)c1cccnc1,24,5,0,20,19,.
Cc1ccc(S(=O)(=O)N2CCCNCC2)cc1,-14,-2,-3,1,15,.
Cc1ccccc1C(=O)NNC(=S)Nc1cccc(C(F)(F)F)c1,7,-1,-2,26,5,.
O=C(NC(=S)NCCc1ccc(Cl)cc1)c1ccco1,35,1,0,48*,30,24
CCOc1ccc2nc(SC3CC(=O)N(c4ccc(OC)cc4OC)C3=O)sc2c1 (stereo not drawn),36,9,-6,44*,34,43*
Nc1ccc(N=Nc2ccccc2)c(N)n1,12,6,-2,-2,7,.
O=C(CN1CCN(S(=O)(=O)c2ccc(Cl)cc2)CC1)Nc1ccc2c(c1)CCC2,22,2,-2,50*,44,40*
CCOC(=O)c1sc(-c2ccc(F)cc2)cc1N,27,4,2,42*,45,39*
CCN1CCN(C2=C(NS(=O)(=O)c3ccccc3)C(=O)c3ccccc3C2=O)CC1,15,4,-1,4,9,.
Cc1ccccc1NC(=O)C(c1ccccc1)C1CCCC1 (stereo not drawn),14,-1,1,19,-17,.
Cc1c(C(=O)N2CCN(c3ccc(F)cc3)CC2)sc2nc(-c3ccccc3)cn12,-7,0,-2,11,5,.
Cc1cc(C(=O)N/N=C2\CCCC(=O)C2)c(C)o1,1,-1,-5,-5,-5,.
Cc1ccccc1NC(=O)CSc1nnc(Cc2ccccc2)c(=O)n1N,3,2,2,0,-7,.
CC(=O)c1ccc(S(=O)(=O)N2CCN(C(=O)c3ccc(-n4nc(C)c(Cl)c4C)cc3)CC2)cc1,13,4,0,41*,20,19
N#CCCN1CCN(C(=S)c2ccc(-c3ccc(Cl)cc3)o2)CC1,20,2,5,45*,32,22
C=CCNC(=S)NNc1nc2c(c(=O)[nH]1)C1(CCCC1)Cc1ccccc1-2,34,0,2,48*,37,38*
CN1C/C(=C/c2ccncc2)C(=O)/C(=C/c2ccncc2)C1,-5,-2,-1,0,14,.
COc1cc2c(cc1OC)C(COc1ccc(C(C)C)cc1)NCC2 (stereo not drawn),36,1,0,48*,38,21
Cc1nc2c(oc3ccc(Cl)cc32)c(=O)[nH]1,-4,1,-1,2,25,.
N#CCC(CNc1ncc(C(F)(F)F)cc1Cl)OC(=O)c1cccc(C(F)(F)F)c1 (stereo not drawn),33,-2,0,42*,23,26
N#Cc1sc(NCc2ccccc2)nc1Cl,11,1,1,41*,40,22
c1ccc(-c2nc3ccccn3c2NC2CCCC2)nc1,-1,-1,-3,5,22,.
COC(=O)C1CN(C(=O)C(C)Oc2ccc(C)c(C)c2)c2ccccc2O1 (stereo not drawn),20,-1,-4,27,29,.
